These results are taken from ChEMBL document CHEMBL3526002, “Tissue distribution and identification of radioactivity components at elimination phase after oral administration of [¹⁴C]CS-1036, an α-amylase inhibitor, to rats” (Drug Metab Dispos, 2013).

The nature of data set [1]: Drug uptake in albino F344/DuCrlCrlj rat assessed as radioactivity in oleic acid in adipose tissue homogenates at 10 mg/kg, po administered for 4 days by LC-MS/MS spectra analysis. The note with it: in vivo, 96 h.
Data set [2] has as its system Plasma. Description: Drug uptake in albino F344/DuCrlCrlj rat assessed as radioactivity in aspartic acid in plasma protein at 10 mg/kg, po administered for 5 days by accelerator mass spectrometry analysis. It is filed as ADME, organism-based. Set-up: dose 10 mg/kg, dosed compound name [14C]CS-1036, route oral. The note with it: in vivo, 120 h. A digest of the protocol: (§1)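 Rats were dosed orally with [14C]CS-1036 at 10 mg/kg/day for 5 days. Pooled plasma protein was washed and HCl-hydrolysed, then PTC-derivatized. It was separated by HPLC (40°C, gradient, UV 254 nm) and fractionated every 6 s over 0–15 min. Fraction 14C was measured by AMS after subtracting matching control-plasma fractions. Peaks were assigned by retention time against amino acid standards, and each fraction was expressed as % of injected radioactivity.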

The nature of data set [3]: Drug uptake in albino F344/DuCrlCrlj rat assessed as radioactivity in palmitic acid in adipose tissue homogenates at 10 mg/kg, po administered for 4 days by LC-MS/MS spectra analysis. The note with it: in vivo, 96 h.
In data set [4] the test system is Plasma. Kind of data set: Drug level in albino F344/DuCrlCrlj rat plasma treated with [14C]CS-1036 at 10 mg/kg, po after 8 to 72 hrs by liquid scintillation counting. Details: dose 10 mg/kg, dosed compound name [14C]CS-1036, route oral; call rule not given here. It is filed as ADME, organism-based. The note with it: in vivo.
The nature of data set [5]: Drug excretion in po dosed rat urine dosed as [14C]CS-1036 assessed as 1,4-dideoxy-1,4-imino-D-arabinitol (M1) level up to 24 hrs. It is filed as ADME, organism-based. Details: dosed compound name [14C]CS-1036. The following applies: in vivo.
The next data set has as its system Rattus norvegicus. Description: Half life in po dosed rat dosed and assessed as 1,4-dideoxy-1,4-imino-D-arabinitol level (M1). The following applies: in vivo. Set-up: dosed compound name M1. It is filed as ADME, organism-based.
Another data set has as its system Intestine. Kind of data set: Drug metabolism in po dosed rat in intestinal flora treated with [14C]CS-1036 by liquid scintillation counting. It is filed as ADME, organism-based. Details: dosed compound name [14C]CS-1036. The following applies: in vivo.
Data set [6] has as its system Plasma. Kind of data set: Drug metabolism in albino F344/DuCrlCrlj rat plasma protein treated with at 10 mg/kg, po of [14C]CS-1036 administered for 5 days by liquid scintillation counting. The note with it: in vivo, 120 h. It is filed as ADME, organism-based. Details: dose 10 mg/kg, dosed compound name [14C]CS-1036, route oral. In short, it runs like this:
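Male F344/DuCrlCrlj rats (n = 3) received oral [14C]CS-1036 at 10 mg/kg/day for 5 days at 24-h intervals, with food freely available. Plasma was taken from the abdominal aorta 24 h after the fifth dose and pooled. It was precipitated with acetonitrile, and the pellets were washed with 0.4 M TCA, 80% methanol and 30% ether/ethanol until washes were below twice background. Pellets were HCl-hydrolysed, and recovered radioactivity was counted by LSC.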

In data set [7] the test system is Plasma. Kind of data set: Drug uptake in albino F344/DuCrlCrlj rat assessed as radioactivity in glutamic acid in plasma protein at 10 mg/kg, po administered for 5 days by accelerator mass spectrometry analysis. The following applies: in vivo, 120 h. It is filed as ADME, organism-based. Details: dose 10 mg/kg, dosed compound name [14C]CS-1036, route oral. In short, it runs like this:
as §1

Data set [8] is described as follows: Systemic absorption of acarbose estimated from drug excretion in human urine. Details: dosed compound name acarbose. It is filed as ADME.

Regarding `CCCCCCCC/C=C\CCCCCCCC(=O)O` [OLEIC ACID], the Compound recovery result in data set [1] is “Active”.
For the compound `N[C@@H](CC(=O)O)C(=O)O` [ASPARTIC ACID], the Compound recovery in the data set with Plasma [2] amounted to 18.5%.
For `CCCCCCCCCCCCCCCC(=O)O` [PALMITIC ACID], the Compound recovery entry in data set [3] is reported as “Active”.
Turning to `OC[C@H]1NC[C@@H](O)[C@@H]1O`, the Drug metabolism result with Plasma [4], with Intestine and in the data set on Plasma [6] was “metabolite_detected” throughout. Besides, in data set [5], the Compound recovery is on record as 5.3%. Besides, in the data set on Rattus norvegicus, the t1/2 came to 48 min.
For `N[C@@H](CCC(=O)O)C(=O)O` [GLUTAMIC ACID], the Compound recovery in the data set on Plasma [7] worked out at 36.5%.
Consider `C[C@H]1O[C@H](O[C@H]2[C@H](O)[C@@H](O)[C@@H](O[C@H]3[C@H](O)[C@@H](O)C(O)O[C@@H]3CO)O[C@@H]2CO)[C@H](O)[C@@H](O)[C@@H]1N[C@H]1C=C(CO)[C@@H](O)[C@H](O)[C@H]1O` (stereo not given in full) [ACARBOSE], for which the Fa in data set [8] was 1.7%.
